Measurements: ChEMBL document CHEMBL5303300, “EUbOPEN Chemogenomics Library - Multiplex” (2023)
“And” between values parts separate entries of the source, which are not always exact repeats. Equal entries are not always repeated.

Experiments:
U2OS = test: Multiplex assay against U2OS; format: toxicity, cell-based; settings: human, number of replicates 2
Procedure, shortened: (§1)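 Live cells were stained at seeding with Hoechst33342, BioTracker Green Microtubule Cytoskeleton Dye, MitoTracker Red and Annexin V Alexa Fluor 680, then imaged on a CQ1 microscope at 37°C and 5% CO2 after compound addition. CellPathfinder machine-learning gating split cells into Hoechst high-intensity objects or normal cells. Normal cells were split into healthy, pyknosed or fragmented nuclei, and pyknosed cells into mitotic or apoptotic. Tubulin, mitochondrial-mass and membrane-permeability phenotypes are per cents of healthy-nucleus cells.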

Fibroblast = test: Multiplex assay against human fibroblast; format: toxicity, cell-based; settings: number of replicates 2; procedure, shortened: as §1
[1] = 24 h, 1 µM, compound concentration 1 uM
[2] = 24 h, 10 µM, compound concentration 10 uM
[3] = 48 h, 1 µM, compound concentration 1 uM
[4] = 48 h, 10 µM, compound concentration 10 uM
[5] = 12 h, 1 µM, compound concentration 1 uM
[6] = 12 h, 10 µM, compound concentration 10 uM

SMILES: COC(=O)c1ccc2c(c1)NC(=O)/C2=C(\Nc1ccc(-c2nccn2C)cc1)c1ccccc1
- Population Tubulin-Different-Phenotype (%) (U2OS; [1]): 79% and 44%
- Population Apoptotic (%) (U2OS; [2]): 58% and 68%
- Population Healthy Nuclei (%) (U2OS; [2]): 42% and 74%
- Population Hoechst High Intensity Objects (%) (U2OS; [2]): 0%
- Population Membrane Permeable-Phenotype (%) (U2OS; [2]): 22% and 10%
- Population Mitochondria Different-Phenotype (%) (U2OS; [2]): 27% and 31%
- Population Mitotic Cells (%) (U2OS; [2]): 41% and 31%
- Population Normal (%) (U2OS; [2]): 100%
- Population Pyknosed Nuclei (%) (U2OS; [2]): 23% and 20%
- Population Tubulin-Different-Phenotype (%) (U2OS; [2]): 50% and 52%
- Population Apoptotic (%) (U2OS; [3]): 50% and 62%
- Population Healthy Nuclei (%) (U2OS; [3]): 71% and 90%
- Population Hoechst High Intensity Objects (%) (U2OS; [3]): 0%
- Population Membrane Permeable-Phenotype (%) (U2OS; [3]): 5% and 2%
- Population Mitochondria Different-Phenotype (%) (U2OS; [3]): 3% and 0%
- Population Mitotic Cells (%) (U2OS; [3]): 50% and 37%
- Population Normal (%) (U2OS; [3]): 100%
- Population Pyknosed Nuclei (%) (U2OS; [3]): 9% and 5%
- Population Tubulin-Different-Phenotype (%) (U2OS; [3]): 58% and 86%
- Population Apoptotic (%) (U2OS; [4]): 93% and 88%
- Population Healthy Nuclei (%) (U2OS; [4]): 40% and 72%
- Population Hoechst High Intensity Objects (%) (U2OS; [4]): 3% and 0%
- Population Membrane Permeable-Phenotype (%) (U2OS; [4]): 27% and 11%
- Population Mitochondria Different-Phenotype (%) (U2OS; [4]): 40% and 21%
- Population Mitotic Cells (%) (U2OS; [4]): 6% and 11%
- Population Normal (%) (U2OS; [4]): 96% and 99%
- Population Pyknosed Nuclei (%) (U2OS; [4]): 27% and 21%
- Population Tubulin-Different-Phenotype (%) (U2OS; [4]): 59% and 40%
- Population Apoptotic (%) (Fibroblast; [5]): 35% and 43%
- Population Fragmented Nuclei (%) (Fibroblast; [5]): 10% and 29%
- Population Healthy Nuclei (%) (Fibroblast; [5]): 72% and 51%
- Population Hoechst High Intensity Objects (%) (Fibroblast; [5]): 0%
- Population Membrane Permeable-Phenotype (%) (Fibroblast; [5]): 2% and 1%
- Population Mitochondria Different-Phenotype (%) (Fibroblast; [5]): 1% and 3%
- Population Mitotic Cells (%) (Fibroblast; [5]): 64% and 56%
- Population Normal (%) (Fibroblast; [5]): 99%
- Population Pyknosed Nuclei (%) (Fibroblast; [5]): 17% and 19%
- Population Tubulin-Different-Phenotype (%) (Fibroblast; [5]): 7% and 9%
- Total Cell Count (Fibroblast; [5]): 195 and 242
- Population Apoptotic (%) (Fibroblast; [6]): 50% and 45%
- Population Fragmented Nuclei (%) (Fibroblast; [6]): 21% and 17%
- Population Healthy Nuclei (%) (Fibroblast; [6]): 59% and 62%
- Population Hoechst High Intensity Objects (%) (Fibroblast; [6]): 0%
- Population Membrane Permeable-Phenotype (%) (Fibroblast; [6]): 13% and 9%
- Population Mitochondria Different-Phenotype (%) (Fibroblast; [6]): 2%
- Population Mitotic Cells (%) (Fibroblast; [6]): 50% and 54%
- Population Normal (%) (Fibroblast; [6]): 100% and 99%
- Population Pyknosed Nuclei (%) (Fibroblast; [6]): 18% and 19%
- Population Tubulin-Different-Phenotype (%) (Fibroblast; [6]): 67% and 56%
- Total Cell Count (Fibroblast; [6]): 317 and 270
- Population Apoptotic (%) (Fibroblast; [1]): 64% and 60%
- Population Healthy Nuclei (%) (Fibroblast; [1]): 74% and 53%
- Population Hoechst High Intensity Objects (%) (Fibroblast; [1]): 0%
- Population Membrane Permeable-Phenotype (%) (Fibroblast; [1]): 3%
- Population Mitochondria Different-Phenotype (%) (Fibroblast; [1]): 0%
- Population Mitotic Cells (%) (Fibroblast; [1]): 35% and 39%
- Population Normal (%) (Fibroblast; [1]): 99%
- Population Pyknosed Nuclei (%) (Fibroblast; [1]): 15% and 14%
- Population Tubulin-Different-Phenotype (%) (Fibroblast; [1]): 11% and 8%
- Total Cell Count (Fibroblast; [1]): 180 and 255
- Population Apoptotic (%) (Fibroblast; [2]): 70% and 67%
- Population Fragmented Nuclei (%) (Fibroblast; [2]): 24%
- Population Healthy Nuclei (%) (Fibroblast; [2]): 59% and 54%
- Population Hoechst High Intensity Objects (%) (Fibroblast; [2]): 0%
- Population Membrane Permeable-Phenotype (%) (Fibroblast; [2]): 5% and 6%
- Population Mitochondria Different-Phenotype (%) (Fibroblast; [2]): 8% and 6%
- Population Mitotic Cells (%) (Fibroblast; [2]): 29% and 32%
- Population Normal (%) (Fibroblast; [2]): 99%
- Population Pyknosed Nuclei (%) (Fibroblast; [2]): 16% and 21%
- Population Tubulin-Different-Phenotype (%) (Fibroblast; [2]): 60% and 43%
- Total Cell Count (Fibroblast; [2]): 317 and 264
- Population Apoptotic (%) (Fibroblast; [3]): 48% and 73%
- Population Healthy Nuclei (%) (Fibroblast; [3]): 69% and 56%
- Population Hoechst High Intensity Objects (%) (Fibroblast; [3]): 0%
- Population Membrane Permeable-Phenotype (%) (Fibroblast; [3]): 1% and 3%
- Population Mitochondria Different-Phenotype (%) (Fibroblast; [3]): 0%
- Population Mitotic Cells (%) (Fibroblast; [3]): 51% and 26%
- Population Normal (%) (Fibroblast; [3]): 100% and 99%
- Population Pyknosed Nuclei (%) (Fibroblast; [3]): 20% and 9%
- Population Tubulin-Different-Phenotype (%) (Fibroblast; [3]): 3% and 8%
- Total Cell Count (Fibroblast; [3]): 182 and 256
- Population Apoptotic (%) (Fibroblast; [4]): 84% and 86%
- Population Fragmented Nuclei (%) (Fibroblast; [4]): 22% and 26%
- Population Healthy Nuclei (%) (Fibroblast; [4]): 62% and 56%
- Population Hoechst High Intensity Objects (%) (Fibroblast; [4]): 0% and 1%
- Population Membrane Permeable-Phenotype (%) (Fibroblast; [4]): 5% and 6%
- Population Mitochondria Different-Phenotype (%) (Fibroblast; [4]): 5% and 9%
- Population Mitotic Cells (%) (Fibroblast; [4]): 15% and 13%
- Population Normal (%) (Fibroblast; [4]): 100% and 98%
- Population Pyknosed Nuclei (%) (Fibroblast; [4]): 14% and 17%
- Population Tubulin-Different-Phenotype (%) (Fibroblast; [4]): 45% and 38%
- Total Cell Count (Fibroblast; [4]): 302 and 261
